Laboratory results: ChEMBL document CHEMBL1165899, “Synthesis and antitumor evaluation of novel cyclic arylsulfonylureas: ADME-T and pharmacophore prediction” (2010)

Tests used:
Assay type in all cases: functional
SK-OV-3 = test: Growth inhibition of human SKOV3 cells at 10 uM after 48 hrs by sulforhodamine B assay relative to control; details: SK-OV-3, 48 h, read-out: GI
SK-MEL-2 = test: Growth inhibition of human SK-MEL-2 cells at 10 uM after 48 hrs by sulforhodamine B assay relative to control; details: SK-MEL-2, 48 h, read-out: GI
BT-549 = test: Growth inhibition of human BT549 cells at 10 uM after 48 hrs by sulforhodamine B assay relative to control; details: BT-549, 48 h, read-out: GI
K562 = test: Growth inhibition of human K562 cells at 10 uM after 48 hrs by sulforhodamine B assay relative to control; details: K562, 48 h, read-out: GI
NCI/ADR-RES = test: Growth inhibition of human NCI/ADR-RES cells at 10 uM after 48 hrs by sulforhodamine B assay relative to control; details: read-out: GI
HCT-116 = test: Growth inhibition of human HCT116 cells at 10 uM after 48 hrs by sulforhodamine B assay relative to control; details: HCT-116, 48 h, read-out: GI
HCC 2998 = test: Growth inhibition of human HCC2998 cells at 10 uM after 48 hrs by sulforhodamine B assay relative to control; details: HCC 2998, 48 h, read-out: GI
SNB-75 = test: Growth inhibition of human SNB75 cells at 10 uM after 48 hrs by sulforhodamine B assay relative to control; details: SNB-75, 48 h, read-out: GI
A549 = test: Growth inhibition of human A549 cells at 10 uM after 48 hrs by sulforhodamine B assay relative to control; details: A549, 48 h, read-out: GI
MOLT-4 = test: Growth inhibition of human MOLT4 cells at 10 uM after 48 hrs by sulforhodamine B assay relative to control; details: MOLT-4, 48 h, read-out: GI
SF-295 = test: Growth inhibition of human SF295 cells at 10 uM after 48 hrs by sulforhodamine B assay relative to control; details: SF-295, 48 h, read-out: GI
RXF 393 = test: Growth inhibition of human RXF393 cells at 10 uM after 48 hrs by sulforhodamine B assay relative to control; details: RXF 393, 48 h, read-out: GI
SF-539 = test: Growth inhibition of human SF539 cells at 10 uM after 48 hrs by sulforhodamine B assay relative to control; details: SF-539, 48 h, read-out: GI
SR = test: Growth inhibition of human SR cells at 10 uM after 48 hrs by sulforhodamine B assay relative to control; details: read-out: GI
T47D = test: Growth inhibition of human T47D cells at 10 uM after 48 hrs by sulforhodamine B assay relative to control; details: read-out: GI
How it was run: (§1)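 NCI 60-cell-line single-dose screen at 10 µM. Cells were plated at 5000–40,000 cells/well according to doubling time, in medium with 2 mM L-glutamine, and held 24 h at 37 °C, 5% CO₂, 100% humidity before drug. Time-zero plates were TCA-fixed. Exposure was 48 h, then TCA fixation and sulforhodamine B staining for 10 min, acetic acid washes, 10 mM trizma solubilization and A515. % inhibition = 100 − % activity, where 100% is the DMSO-solvent control.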

[1] = Growth inhibition of human Hs 578T cells at 10 uM after 48 hrs by sulforhodamine B assay relative to control; details: read-out: GI
KM12 = test: Growth inhibition of human KM12 cells at 10 uM after 48 hrs by sulforhodamine B assay relative to control; details: KM12, 48 h, read-out: GI
CCRF-CEM = test: Growth inhibition of human CCRF-CEM cells at 10 uM after 48 hrs by sulforhodamine B assay relative to control; details: read-out: GI
OVCAR-5 = test: Growth inhibition of human OVCAR5 cells at 10 uM after 48 hrs by sulforhodamine B assay relative to control; details: OVCAR-5, 48 h, read-out: GI
SK-MEL-28 = test: Growth inhibition of human SK-MEL-28 cells at 10 uM after 48 hrs by sulforhodamine B assay relative to control; details: SK-MEL-28, 48 h, read-out: GI
NCI-H322M = test: Growth inhibition of human NCI-H322M cells at 10 uM after 48 hrs by sulforhodamine B assay relative to control; details: read-out: GI
U-251 = test: Growth inhibition of human U251 cells at 10 uM after 48 hrs by sulforhodamine B assay relative to control; details: U-251, 48 h, read-out: GI; how it was run: as §1
MDA-MB-231 = test: Growth inhibition of human MDA-MB-231 cells at 10 uM after 48 hrs by sulforhodamine B assay relative to control; details: MDA-MB-231, 48 h, read-out: GI
LOX IMVI = test: Growth inhibition of human LOXIMVI cells at 10 uM after 48 hrs by sulforhodamine B assay relative to control; details: read-out: GI
MDA-MB-435 = test: Growth inhibition of human MDA-MB-435 cells at 10 uM after 48 hrs by sulforhodamine B assay relative to control; details: MDA-MB-435, 48 h, read-out: GI
HOP-92 = test: Growth inhibition of human HOP92 cells at 10 uM after 48 hrs by sulforhodamine B assay relative to control; details: HOP-92, 48 h, read-out: GI
Malme-3M = test: Growth inhibition of human MALME-3M cells at 10 uM after 48 hrs by sulforhodamine B assay relative to control; details: read-out: GI
PC-3 = test: Growth inhibition of human PC3 cells at 10 uM after 48 hrs by sulforhodamine B assay relative to control; details: PC-3, 48 h, read-out: GI
A498 = test: Growth inhibition of human A498 cells at 10 uM after 48 hrs by sulforhodamine B assay relative to control; details: A498, 48 h, read-out: GI
IGROV-1 = test: Growth inhibition of human IGROV1 cells at 10 uM after 48 hrs by sulforhodamine B assay relative to control; details: IGROV-1, 48 h, read-out: GI
NCI-H522 = test: Growth inhibition of human NCI-H522 cells at 10 uM after 48 hrs by sulforhodamine B assay relative to control; details: NCI-H522, 48 h, read-out: GI
TK-10 = test: Growth inhibition of human TK10 cells at 10 uM after 48 hrs by sulforhodamine B assay relative to control; details: TK-10, 48 h, read-out: GI; how it was run: as §1
HCT-15 = test: Growth inhibition of human HCT15 cells at 10 uM after 48 hrs by sulforhodamine B assay relative to control; details: HCT-15, 48 h, read-out: GI
M14 = test: Growth inhibition of human M14 cells at 10 uM after 48 hrs by sulforhodamine B assay relative to control; details: M14, 48 h, read-out: GI
UACC-62 = test: Growth inhibition of human UACC62 cells at 10 uM after 48 hrs by sulforhodamine B assay relative to control; details: UACC-62, 48 h, read-out: GI; how it was run: as §1

CN(C)c1ccc(/C=C2\NC(=O)N(S(=O)(=O)c3ccc(Cl)cc3)C2=O)cc1 gave an inhibition of growth at 10 µM (SK-OV-3) of -8.45%, an inhibition of growth at 10 µM (SK-MEL-2) of 1.29% and an inhibition of growth at 10 µM (BT-549) of 4.63%. It also gave an inhibition of growth at 10 µM (K562) of 8.89%, an inhibition of growth at 10 µM (NCI/ADR-RES) of -6.33% and an inhibition of growth at 10 µM (HCT-116) of -3.55%. It also gave an inhibition of growth at 10 µM (HCC 2998) of -54%, an inhibition of growth at 10 µM (SNB-75) of -5.55% and an inhibition of growth at 10 µM (A549) of -8.84%. The inhibition of growth at 10 µM (MOLT-4) was 11.5%, the inhibition of growth at 10 µM (SF-295) was -8.92% and the inhibition of growth at 10 µM (RXF 393) was 95.7%. It also gave an inhibition of growth at 10 µM (SF-539) of -0.9%, an inhibition of growth at 10 µM (SR) of 34.7% and an inhibition of growth at 10 µM (T47D) of -9.29%. The inhibition of growth at 10 µM [1] was 14.1%, the inhibition of growth at 10 µM (KM12) was -11.6% and the inhibition of growth at 10 µM (CCRF-CEM) was 2.95%. It also gave an inhibition of growth at 10 µM (OVCAR-5) of -4.44%, an inhibition of growth at 10 µM (SK-MEL-28) of -4.69% and an inhibition of growth at 10 µM (NCI-H322M) of -16.5%. For the same molecule, the inhibition of growth at 10 µM (U-251) was -0.69%, the inhibition of growth at 10 µM (MDA-MB-231) was -2.18% and the inhibition of growth at 10 µM (LOX IMVI) was 6.44%. The inhibition of growth at 10 µM (MDA-MB-435) was -4.89%, the inhibition of growth at 10 µM (HOP-92) was 11.2% and the inhibition of growth at 10 µM (Malme-3M) was -49.7%. It also gave an inhibition of growth at 10 µM (PC-3) of -6.65%, an inhibition of growth at 10 µM (A498) of -8.94% and an inhibition of growth at 10 µM (IGROV-1) of 97.9%. For the same molecule, the inhibition of growth at 10 µM (NCI-H522) was 9.78%, the inhibition of growth at 10 µM (TK-10) was -33.4% and the inhibition of growth at 10 µM (HCT-15) was 1.55%. The inhibition of growth at 10 µM (M14) was 200% and the inhibition of growth at 10 µM (UACC-62) was 3.93%.
